# Like-named read-outs stand apart in the source and are kept apart here.
# Legend:
# wt RB69pol = wt RB69pol (Escherichia phage RB69, UniProt Q38087, D222A/D327A); assay type: biochemical, bacteriophage RB69; conditions: template tC°; for kpol: 23°C, 10 mM Mg2+
# Method in brief: (§1)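 Single-turnover rapid quench was run at 23°C in 66 mM Tris-HCl pH 7.4 using exonuclease-deficient RB69pol. Enzyme plus 5'-32P primer/tC° template was mixed with Mg2+ and varying dNTP for 5 ms to 1 min (final 1 μM enzyme, 90 nM P/T, 10 mM Mg2+). Reactions were EDTA-quenched and resolved on 8 M urea PAGE. kobs came from single-exponential fits, then kpol and Kd,app from a hyperbolic fit; efficiency is kpol/Kd,app.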
# Y567A-P/T binary complex = Y567A-P/T binary complex (Escherichia phage RB69, UniProt Q38087, D222A/D327A/Y567A); assay: Equilibrium fluorescence titration of dNTP opposite tC°; assay type: binding, bacteriophage RB69; conditions: 1mM dNTP added to Y567A-P/T binary complex
# Method in brief: (§2)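 Exonuclease-deficient (D222A/D327A) RB69pol, wild type or Y567A, was expressed in E. coli BL21(DE). Enzyme at 1 μM was mixed with 300 nM 3'-dideoxy (ddC) terminated 13/18mer P/T carrying tC° at template position n, in 66 mM Tris-HCl pH 7.4 with 10 mM MgSO4 at 23°C. Excitation was 364 nm and emission was scanned 380–700 nm. Spectra were corrected for enzyme and buffer fluorescence.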
# RB69pol Y567A mutant = RB69pol Y567A mutant (Escherichia phage RB69, UniProt Q38087, D222A/D327A/Y567A); assay type: biochemical, bacteriophage RB69; conditions: for Kpol/Kd,app / kpol: Y567A mutant, template tC°; for kpol: 23°C, 10 mM Mg2+
# Method in brief: as §1
# Y567A RB69pol mutant = Y567A RB69pol mutant (Escherichia phage RB69, UniProt Q38087, D222A/D327A/Y567A); assay: Stopped-flow fluorescence of tC° quenching on dGTP binding; design: species or system bacteriophage RB69
# [1] = biological target: T1, wt RB69pol-P/T binary complex (Escherichia phage RB69, UniProt Q38087, D222A/D327A); assay: Equilibrium fluorescence titration of dNTP opposite tC°; assay type: binding, bacteriophage RB69; conditions: 1mM dNTP added to wt RB69pol-P/T binary complex
# Method in brief: as §2
# [2] = biological target: T1, wt RB69pol-P/T binary complex; assay: Stopped-flow fluorescence of tC° quenching on dGTP binding; design: species or system bacteriophage RB69; conditions: full quenching within instrument dead-time (< 2 ms)
# Sequence of wt RB69pol (Q38087 whole entry D222A/D327A): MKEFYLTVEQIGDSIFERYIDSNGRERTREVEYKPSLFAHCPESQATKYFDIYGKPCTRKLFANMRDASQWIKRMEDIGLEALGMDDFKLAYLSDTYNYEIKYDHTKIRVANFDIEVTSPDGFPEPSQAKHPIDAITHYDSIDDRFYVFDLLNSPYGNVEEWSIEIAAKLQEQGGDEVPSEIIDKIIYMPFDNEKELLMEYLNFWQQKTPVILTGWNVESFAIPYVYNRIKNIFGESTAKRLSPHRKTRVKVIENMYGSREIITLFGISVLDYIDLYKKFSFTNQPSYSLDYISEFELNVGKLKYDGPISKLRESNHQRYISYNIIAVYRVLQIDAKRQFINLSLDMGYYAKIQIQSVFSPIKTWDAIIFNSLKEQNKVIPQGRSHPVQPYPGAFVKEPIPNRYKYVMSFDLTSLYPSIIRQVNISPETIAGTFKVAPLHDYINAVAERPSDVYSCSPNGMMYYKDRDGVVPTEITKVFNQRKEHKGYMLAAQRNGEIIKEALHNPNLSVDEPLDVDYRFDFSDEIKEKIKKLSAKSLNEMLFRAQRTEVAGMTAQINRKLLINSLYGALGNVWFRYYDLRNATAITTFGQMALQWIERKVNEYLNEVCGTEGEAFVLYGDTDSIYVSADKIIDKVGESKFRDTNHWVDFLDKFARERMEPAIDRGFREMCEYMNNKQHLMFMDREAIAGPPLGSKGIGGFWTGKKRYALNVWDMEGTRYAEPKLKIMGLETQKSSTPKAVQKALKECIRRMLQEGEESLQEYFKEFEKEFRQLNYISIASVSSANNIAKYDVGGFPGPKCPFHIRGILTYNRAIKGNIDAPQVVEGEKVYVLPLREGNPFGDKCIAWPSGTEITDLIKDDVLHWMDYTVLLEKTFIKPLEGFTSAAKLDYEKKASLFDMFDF
# Sequence of RB69pol Y567A mutant (Q38087 whole entry D222A/D327A/Y567A): as the sequence (Q38087 whole entry D222A/D327A) above, with Y567A counted along it
# T1 sequence (Q38087 whole entry D222A/D327A, one chain of several): as the sequence (Q38087 whole entry D222A/D327A) above
# Sequence of Y567A-P/T binary complex (Q38087 whole entry D222A/D327A/Y567A, one chain of several): as the sequence (Q38087 whole entry D222A/D327A) above, with Y567A counted along it
# Sequence of Y567A RB69pol mutant (Q38087 whole entry D222A/D327A/Y567A): as the sequence (Q38087 whole entry D222A/D327A) above, with Y567A counted along it
Structure (SMILES),"Kpol/Kd,app (wt RB69pol)",fold difference in kpol between dGMP and dAMP (wt RB69pol),kpol (wt RB69pol),kpol (wt RB69pol; listed as dAMP),quenching of tC° fluorescence (Y567A-P/T binary complex),fold increase of incorporation efficiency opposite tC° (RB69pol Y567A mutant; Y567A mutant relative to wt RB69pol),"Kpol/Kd,app (RB69pol Y567A mutant)",kpol (RB69pol Y567A mutant),kpol (RB69pol Y567A mutant; listed as dAMP),rate of tC° fluorescence quenching (Y567A RB69pol mutant),quenching of tC° fluorescence [1],rate of tC° fluorescence quenching [2]
Nc1ncnc2c1ncn2[C@H]1C[C@H](O)[C@@H](COP(=O)(O)OP(=O)(O)OP(=O)(O)O)O1 [dATP],0.0035 µM⁻¹ s⁻¹,40 fold,6 ± 0.2 s⁻¹,6 s⁻¹,~15%,200 fold,0.7 µM⁻¹ s⁻¹,180 ± 10 s⁻¹,180 s⁻¹,,,
Nc1nc2c(ncn2[C@H]2C[C@H](O)[C@@H](COP(=O)(O)OP(=O)(O)OP(=O)(O)O)O2)c(=O)[nH]1 [dGTP],1.8 µM⁻¹ s⁻¹,,250 ± 7 s⁻¹,,about 30%,,43 µM⁻¹ s⁻¹,170 ± 10 s⁻¹,,> 500 s⁻¹,about 30%,greater than 500 s^−1

# Source: article PMC3437246 (Biochemistry, 2012)
